Source: PubChem
STAT1 inh = inhibitors of IFN-gamma induced STAT1 signaling. NIH 3T3 STAT1-luciferase reporter, luminescence. inhibition, % at 5.5 µM. 200,000 tested, 0.35% active. AID 920;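 active = inhibition above a set limit, the mean inhibition across all tested compounds plus 3 SD, cut at about 34% in these data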;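 also: 0% = IFN-gamma with DMSO and 100% = IFN-gamma with 300 µM nifuroxazide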
Platelet DG rel = modulates dense granule release in human platelets; 300,000 tested, 0.22% active; human platelet-rich plasma, SFLLRN dense granule ATP release, luminescence; inhibition, %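 (compounds screened at 7.5 µM in platelet-rich plasma)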;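 active = mean replicate score, as percent of positive control, at or above 50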
PPC-1+TRAIL kill = compounds killing PPC-1 cancer cells with TRAIL present (potentiator screen, no TRAIL-free arm) | 220,000 tested, 0.41% active | cell killing (% activity), % at 4 µM or 5 µM | AID 1443 | PPC-1 cells + TRAIL, ATPLite viability luminescence;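 active = cell killing above 50% in the first pass at 4 µM, then a duplicate retest at 5 µM averaging 50% or more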;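 also: plate controls were cells with TRAIL plus DMSO for no effect and medium-only wells lacking cells for full effect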
Hep lipid drop = modulators of hepatic lipid droplet formation | AML12 mouse hepatocytes, oleate lipid droplets, BODIPY imaging | inhibition, % at 6.5 µM | 240,000 tested, 0.4% active | AID 1656;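 active = lipid droplet intensity inhibited by at least 50%, with more than 500 cells counted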
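Material: mouse AML12 hepatocyte cell line, fixed after treatment; Timing: compound with oleate, overnight; Technique: high-content imaging of BODIPY-stained droplets and DAPI nuclei; Probe or stimulus: oleate, 100 µM final; Dosing: compound at 6.5 µM only.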
TAG inh = triacylglycerol accumulation inhibition. H9c2 cells, Nile Red lipid (TAG) fluorescence; cells loaded with 200 µM oleic acid. inhibition, % at 12.5 µM. 230,000 tested, 0.66% active;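 active = pattern-corrected inhibition of lipid staining of at least 50% with the nuclear-stain viability signal not falling by more than 50%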;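 also: 0% = DMSO wells and 100% = triacsin C control wells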
STAT3 inh = STAT3 signaling inhibition. U3A cells, IL-6 STAT3-luciferase reporter, luminescence; host cell line lacks STAT1. inhibition, % at 5.5 µM. 190,000 tested, 0.89% active. AID 862;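 active = inhibition above the mean inhibition across all screened compounds plus 3 SD, cut at about 44% in these data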;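 also: 0% = DMSO only wells and 100% = 100 µM nifuroxazide control wells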
PPC-1 tox = kills PPC-1 cells. 1,200 tested, 50% active. PPC-1 viability, ATPlite luminescence, overnight. cytotoxicity, % at 5 µM. shares compounds with PPC-1+TRAIL kill;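 active = reconfirmed compounds whose average cytotoxicity reaches 50% or more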;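 also: 0% = DMSO-treated cells and 100% = wells holding medium but no cells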
Active calls of the source: *. Shown are actives, neighbours in structure and some others; about 1.5% of the full set was active somewhere.

How did O=C(c1ccc(Cn2ccc([N+](=O)[O-])n2)cc1)N1CCN(Cc2ccccc2)CC1 do in these assays?
Platelet DG rel: -8; PPC-1+TRAIL kill: 5; Hep lipid drop: -31; TAG inh: -2

Results for CCC(NC(=O)c1ccccc1NC(=O)c1ccc(C)cc1)C(=O)O (stereo unspecified) ?
STAT1 inh: 10; Platelet DG rel: 10; PPC-1+TRAIL kill: 16; Hep lipid drop: 2; STAT3 inh: -1; PPC-1 tox: 7

Results for Cc1ccc(S(=O)(=O)NC(=O)N2CCCC2)cc1 ?
TAG inh: 4

How did C/C(=N\NC(=O)COc1ccc(C(C)(C)C)cc1)c1cc2ccccc2o1 do in these assays?
STAT1 inh: -8; Platelet DG rel: 3; PPC-1+TRAIL kill: 77*; Hep lipid drop: 4; TAG inh: -5; STAT3 inh: -9; PPC-1 tox: 77*

Results for CC(C)c1ccc(/C=N/NC(=O)c2ccccn2)cc1 ?
Platelet DG rel: 35; PPC-1+TRAIL kill: 69*; Hep lipid drop: 1; TAG inh: -11; PPC-1 tox: 66*

What do the screens show for `N#Cc1cc2c(nc1SCc1nc3ccccc3[nH]1)CCC2`?
STAT1 inh: -30; Platelet DG rel: 1; PPC-1+TRAIL kill: 35; STAT3 inh: 15; PPC-1 tox: 30

Results for C/C(=N\NC(=O)COc1ccc(C(C)(C)C)cc1)c1ccccc1 ?
STAT1 inh: 0; Platelet DG rel: 1; PPC-1+TRAIL kill: -2; Hep lipid drop: -3; TAG inh: 1; STAT3 inh: -4

How did CC1(C)CC(=O)C=C(NNC(=O)c2ccccc2O)C1 do in these assays?
STAT1 inh: 1; Platelet DG rel: 10; PPC-1+TRAIL kill: 79*; STAT3 inh: 16; PPC-1 tox: 75*

How did COc1ccc(Cl)cc1Cn1c(C)c(C(=O)NCc2ccc3c(c2)OCCO3)sc1=O do in these assays?
TAG inh: 24

Results for COc1ccc(/C=C/c2nc3ccccc3n2Cc2ccc(OC)c(OC)c2)cc1 ?
STAT1 inh: -94; Platelet DG rel: 23; PPC-1+TRAIL kill: 56*; Hep lipid drop: 1; STAT3 inh: -7; PPC-1 tox: 55*

Results for CCOc1cccc(C(=O)Nc2ccc(N3CCN(S(C)(=O)=O)CC3)cc2)c1 ?
STAT1 inh: -9; Platelet DG rel: -2; PPC-1+TRAIL kill: -9; Hep lipid drop: -1; TAG inh: 16; STAT3 inh: 0

What do the screens show for `O=C(Nc1nc2c(s1)CCCC2)c1cccnc1`?
STAT1 inh: -40; Platelet DG rel: 8; PPC-1+TRAIL kill: 19; Hep lipid drop: -13; STAT3 inh: 7

Results for Cc1ccccc1S(=O)(=O)NC(=O)C1(C)CCN1C(=O)CC1CCCC1 (stereo unspecified) ?
TAG inh: 3

How did CC(=O)Nc1ccc(C2C(=O)c3ccccc3C2=O)cc1 do in these assays?
Platelet DG rel: 4; PPC-1+TRAIL kill: 53*; Hep lipid drop: 2; TAG inh: 16; PPC-1 tox: 54*

How did C=CCn1c(N)cc(=O)nc1SC(C)C(=O)Nc1cccc2ccccc12 (stereo unspecified) do in these assays?
STAT1 inh: 2; PPC-1+TRAIL kill: 15; Hep lipid drop: -17; STAT3 inh: -3; PPC-1 tox: 4

What do the screens show for `CC1CCc2c(sc(/N=C/c3ccco3)c2C(N)=O)C1` (stereo unspecified)?
Platelet DG rel: 8; PPC-1+TRAIL kill: 49; Hep lipid drop: 1; TAG inh: 5; PPC-1 tox: 49

Results for O=C1c2ccccc2C(=O)C1c1ccncc1 ?
STAT1 inh: -29; Platelet DG rel: 17; PPC-1+TRAIL kill: 59*; Hep lipid drop: -16; TAG inh: -5; STAT3 inh: 36; PPC-1 tox: 58*

What do the screens show for `COCCNC(=O)C1(C)CCCN(Cc2cccc(OC(=O)c3ccccc3)c2)C1` (stereo unspecified)?
TAG inh: 0

Results for CCCS(=O)(=O)NC(=O)C1(C)CCN(C(=O)c2cccs2)C1 (stereo unspecified) ?
TAG inh: -5

How did Oc1ccccc1-c1nc2cnccn2c1Nc1ccc2c(c1)OCCO2 do in these assays?
STAT1 inh: 9; Platelet DG rel: 0; PPC-1+TRAIL kill: 4; Hep lipid drop: 9; STAT3 inh: -2; PPC-1 tox: -1

What do the screens show for `CCc1nc2c(oc3ccccc32)c(=O)[nH]1`?
STAT1 inh: -9; Platelet DG rel: 2; PPC-1+TRAIL kill: 22; TAG inh: 3; STAT3 inh: -4

Results for Cc1cc(NCCCn2ccnc2)n2nc(C)c(-c3ccccc3)c2n1 ?
STAT1 inh: -25; Platelet DG rel: 7; PPC-1+TRAIL kill: 24; Hep lipid drop: 7; STAT3 inh: -20

What do the screens show for `C[C@@H]1CN([C@H](C)CO)C(=O)CCCn2nncc2CO[C@H]1CN(C)S(=O)(=O)c1ccc(Oc2ccccc2)nc1`?
TAG inh: -6

Results for CCOC(=O)CCCN(c1[nH]c(C)c(C)c1C#N)S(=O)(=O)c1ccc(C)cc1 ?
TAG inh: 10

What do the screens show for `Cc1nc2cc(Nc3nnc(-c4ccccc4)c4ccccc34)ccc2n1C`?
STAT1 inh: -27; Platelet DG rel: 12; PPC-1+TRAIL kill: 71*; STAT3 inh: 12; PPC-1 tox: 70*

Results for CCc1nc2ccc(C(=O)N3CCN(C(=O)c4ccco4)CC3)cn2c1N(CC)Cc1cccc(Br)c1 ?
TAG inh: -7

What do the screens show for `CCN(CC)C(=O)C1=C(C)N(Cc2ccccc2)C(=O)C(CC(=O)NCCc2ccccn2)C1` (stereo unspecified)?
TAG inh: 6

Results for Cc1ccc(S(=O)(=O)NC2CCCC(C(=O)O)C2)cc1 (stereo unspecified) ?
STAT1 inh: 1; Platelet DG rel: 16; PPC-1+TRAIL kill: 11; Hep lipid drop: -24; TAG inh: -2; STAT3 inh: 9; PPC-1 tox: 13

How did COc1ccccc1C(c1c(N)n(C)c(=O)n(C)c1=O)C(C)[N+](=O)[O-] (stereo unspecified) do in these assays?
Platelet DG rel: 0; PPC-1+TRAIL kill: -8; Hep lipid drop: 4; TAG inh: 6

How did Cc1csc(NC(=O)c2cccc(Cn3nc(C)c(Br)c3C)c2)n1 do in these assays?
STAT1 inh: 1; Platelet DG rel: 0; PPC-1+TRAIL kill: -14; Hep lipid drop: 1; STAT3 inh: 9; PPC-1 tox: -2
